Measured values taken from publication PMC11837772 (RSC Advances, 2025).
Entries after “also recorded” stand apart in the source; their conditions may differ. Where two headings read alike, the source gives them in different places.

How the values were obtained:
[1] = test system: SARS-CoV-2 3CL protease; conditions: read-out: IC50 against SARS-CoV-2 3CL protease; cited from earlier work
[2] = test system: L. donovani promastigotes; experiment: IC50 from dose-dependent anti-promastigote activity; assay type: cell-based, Leishmania donovani; conditions: read-out: IC50 against L. donovani promastigotes, 72 h
How it was run: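 Log-phase promastigotes (26 °C, M199 with 10% heat-inactivated FBS) were exposed to graded concentrations of test compound, and viability was read by MTT. Percentage viability was calculated as treated/untreated mean × 100. IC50 was extrapolated from the % viability versus concentration plot, from triplicate experiments as mean ± SEM.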

[3] = test system: THP-1 human monocytic cells; experiment: Cytotoxicity assay; assay type: cell-based; conditions: for Log CC50 / CC50: THP-1 human monocytic cells, 72 h, MTT; for CC50: unit printed in Table 5 only
How it was run: (§1)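 THP-1 cells in RPMI with 10% FBS were seeded at 1 × 10^6 cells per mL and held 24 h at 37 °C in humidified CO2. Medium was then replaced with test compound or standard at 100, 50, 25, 12.5 and 6.25 μM for 72 h. Viability was read by MTT (0.5 mg mL−1, 4 h, 37 °C), with formazan dissolved in DMSO and absorbance at 570 nm.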

[4] = test system: L. donovani promastigotes; experiment: Primary screening against L. donovani promastigotes; assay type: cell-based; conditions: Leishmania donovani, 48 h, read-out: % inhibition (48 h)
How it was run: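 Promastigotes at 2 × 10^6 cells per mL in RPMI at 26 °C were given test compound at 100 μM, with DMSO (0.2%) as solvent, an amphotericin B reference and a medium-only control. Viability was read by MTT and expressed as % inhibition.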

[5] = test system: intracellular L. donovani amastigotes; experiment: Intracellular amastigotes assay in infected macrophages; assay type: cell-based, Leishmania donovani; conditions: for Percentage Reductions (%) in intracellular amastigotes: 72 h; for SI (selectivity index): CC50 (THP-1) / IC50 (intracellular amastigotes)
How it was run: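 Macrophages (5 × 10^4 per chamber) adhered 2 h at 37 °C in 5% CO2, were washed with serum-free RPMI, then infected overnight with metacyclic L. donovani at 10:1 in complete RPMI 1640. Free promastigotes were washed off after 24 h, and test compound was added in duplicate for 72 h at 37 °C in 5% CO2. Giemsa-stained amastigotes per 100 macrophages were counted and expressed as a percentage of the untreated control mean.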

[6] = Cytotoxicity assay; assay type: cell-based, human; conditions: human, THP-1 human monocytic cells, pH 7.4, Log CC50, THP-1 human monocytic cells, 72 h, MTT
How it was run: as §1

[7] = target: T1, papain (Carica papaya, UniProt P00784); experiment: In vitro cysteine protease inhibition assay; assay type: biochemical
T1 sequence (P00784 134-345): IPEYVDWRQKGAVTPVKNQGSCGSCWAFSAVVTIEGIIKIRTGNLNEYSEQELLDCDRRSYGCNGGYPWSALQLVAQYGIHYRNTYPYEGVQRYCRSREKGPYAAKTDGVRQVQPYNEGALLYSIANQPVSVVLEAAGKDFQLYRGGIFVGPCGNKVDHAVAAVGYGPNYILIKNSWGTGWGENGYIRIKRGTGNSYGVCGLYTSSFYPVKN
How it was run: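 Papain was run in activation buffer of sodium acetate (pH 5.5), 8 mM DTT and 4 mM EDTA, with papain […], 10 μM Bz-Arg-AMC and inhibitor at 0–32 μM (dissolved in DMSO). AMC release was followed by fluorescence (excitation 345 nm, emission 440 nm) for 120 min. IC50 came from the straight-line fit of % residual activity versus log[inhibitor].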

[8] = test system: L. donovani promastigotes; experiment: Cellular morphological alteration of promastigotes; assay type: cell-based, Leishmania donovani; conditions: 48 hours, contrast microscope 40× objective
How it was run: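 Exponential-phase promastigotes (grown at 26 °C in M199 with 10% heat-inactivated FBS) at 2 × 10^6 cells per mL were incubated without or with test compound or reference drug at 1 μM for 48 h. Cell shape was examined by contrast/light microscopy (40× objective) at 0 and 48 h and scored for programmed-cell-death-type morphology.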

[9] = test system: L. donovani; conditions: read-out: IC50 against L. donovani; ref Ahmed H. E. Hassan and his team; cited from earlier work
[10] = preliminary cytotoxicity assessments; ref Ahmed H. E. Hassan and his team; cited from earlier work
[11] = serial dilutions starting at 25 μM, MTT

In the case of `O=[N+]([O-])C=Cc1ccc([N+](=O)[O-])cc1` [compound 2, 4-nitro-β-nitrostyrene], the IC50 [1] is listed as 0.73 µM.
In the case of “(E)-2-(4-(2-Nitrobut-1-en-1-yl)phenoxy)-N-(1-oxo-3-phenyl-1-thiomorpholinopropan-2-yl)acetamide [14c]”, the IC50 [2, 11] is reported as 7.24 µM, the “Log CC50” value [3] is reported as 0.5684 and the CC50 [3] is reported as 3.7 µM.
In the case of `C[C@@H]1[C@H](O)[C@@H](C)/C=C/C=C/C=C/C=C/C=C/C=C/C=C/[C@H](O[C@@H]2O[C@H](C)[C@@H](O)[C@H](N)[C@@H]2O)C[C@@H]2O[C@](O)(C[C@@H](O)C[C@@H](O)[C@H](O)CC[C@@H](O)C[C@@H](O)CC(=O)O[C@H]1C)C[C@H](O)[C@H]2C(=O)O` [AmphoB, Amphotericin B, reference compound], the inhibition at 100 µM [4] is reported as 78.5%, the IC50 ([2]; Leishmania donovani) is reported as 3.07 µM and the “Percentage Reductions (%) in intracellular amastigotes” value (“Percentage Reductions (%)” for short) ([5]; 3.125 μM) is reported as 52.3%. For the same compound, the “Percentage Reductions (%)” value ([5]; 6.25 μM) was 63.2%, the “Percentage Reductions (%)” value ([5]; 12.5 μM) was 85.5% and the “SI (selectivity index)” value [5] was 3.48.
With “(E)-2-(4-(2-Nitrobut-1-en-1-yl)phenoxy)-1-(2-(thiomorpholine-4-carbonyl)pyrrolidin-1-yl)ethan-1-one [14d]” the IC50 [2, 11] was 7.56 µM, the “Log CC50” value [3] was 0.5025 and the CC50 [3] was 3.18 µM.
For “Methyl (E)-(2-(1H-indol-3-yl)-2-(2-(4-(2-nitrobut-1-en-1-yl)phenoxy)acetamido)acetyl)valinate [14h]”, the IC50 [2, 11] was 10 µM, the “Log CC50” value [3] was 1.109 and the CC50 [3] was 12.9 µM.
Compound `CC/C(=C\c1ccc(OCC(=O)NC(Cc2ccccc2)C(=O)N2CCOCC2)cc1)[N+](=O)[O-]` (stereo not drawn) [14a, (E)-N-(1-Morpholino-1-oxo-3-phenylpropan-2-yl)-2-(4-(2-nitrobut-1-en-1-yl)phenoxy)acetamide] has an inhibition at 100 µM [4] of 84.8%, an IC50 ([2]; Leishmania donovani) of 11.9 µM and a CC50 at 72 h [6] of 28.7 µM. For the same compound, the “cytotoxicity to mammalian macrophages” value ([3]; even at a concentration of 28 μM) was “negligible cytotoxicity; also recorded: insignificant cytotoxicity”, the “Percentage Reductions (%)” value ([5]; 3.125 μM) was 37.2% and the “Percentage Reductions (%)” value ([5]; 6.25 μM) was 44.1%. For the same compound, the “Percentage Reductions (%)” value ([5]; 12.5 μM) was 57.5%, the “SI (selectivity index)” value [5] was 3.55 and the IC50 [7] was 9.63 ± 0.28 µM. The “morphological changes of treated promastigotes” value [8] was “notable morphological alterations”.
In the case of `CCCCCCCC/C=C\CCCCCCCCCCCCOP(=O)([O-])OCC[N+](C)(C)C` [erufosine], the IC50 [9] is listed as 9.8 µM and the CC50 [10] is listed as 19.4 µM.
With `CC/C(=C\c1ccc(OCC(=O)N[C@@H](Cc2c[nH]c3ccccc23)C(=O)N[C@@H](C)C(=O)OC)cc1)[N+](=O)[O-]` [14j, Methyl (E)-(2-(4-(2-nitrobut-1-en-1-yl)phenoxy)acetyl)tryptophylalaninate] the inhibition at 100 µM [4] was 65.5%.
Work on `CC/C(=C\c1ccc(OCC(=O)N[C@@H](Cc2ccccc2)C(=O)N[C@@H](C)C(=O)OC)cc1)[N+](=O)[O-]` [14k, Methyl (E)-(2-(4-(2-nitrobut-1-en-1-yl)phenoxy)acetyl)phenylalanylalaninate] yielded an inhibition at 100 µM [4] of 54.8%.
In the case of `CC/C(=C\c1ccc(OCC(=O)N[C@@H](Cc2ccccc2)C(=O)NCC(=O)OC)cc1)[N+](=O)[O-]` [14i, Methyl (E)-(2-(4-(2-nitrobut-1-en-1-yl)phenoxy)acetyl)phenylalanylglycinate], the inhibition at 100 µM [4] is reported as 84.5%, the IC50 ([2]; Leishmania donovani) is reported as 5.3 µM and the CC50 at 72 h [6] is reported as 5.15 µM.
With “(E)-1-(2-(Morpholine-4-carbonyl)pyrrolidin-1-yl)-2-(4-(2-nitrobut-1-en-1-yl)phenoxy) ethan-1-one [14b]” the IC50 [2, 11] was 16.8 µM, the “Log CC50” value [3] was 0.7734 and the CC50 [3] was 5.93 µM.
